The source made the active and inactive calls. No cut-off for these calls is given here.
Columns and labels:
Mus musculus [1] = assay: Protection against cerulein-induced pancreatitis in CD1 mouse assessed as reduction in neutrophil infiltration at 40 mg/kg, ip administered at 30 and 150 mins post first cerulein addition by myeloperoxidase staining based spectrophotometry; assay type: functional, organism-based
[2] = target: Transient receptor potential cation channel subfamily M member 8 (Homo sapiens) (UniProt Q7Z2W7); assay: Antagonist activity at TRPM8 (unknown origin) expressed in HEK cells assessed as inhibition of menthol -mediated calcium increase at 10 uM by fura-2-based assay; assay type: cell-based
Transient receptor potential cation channel subfamily M member 8 (Homo sapiens), sequence (Q7Z2W7 whole entry, looked up): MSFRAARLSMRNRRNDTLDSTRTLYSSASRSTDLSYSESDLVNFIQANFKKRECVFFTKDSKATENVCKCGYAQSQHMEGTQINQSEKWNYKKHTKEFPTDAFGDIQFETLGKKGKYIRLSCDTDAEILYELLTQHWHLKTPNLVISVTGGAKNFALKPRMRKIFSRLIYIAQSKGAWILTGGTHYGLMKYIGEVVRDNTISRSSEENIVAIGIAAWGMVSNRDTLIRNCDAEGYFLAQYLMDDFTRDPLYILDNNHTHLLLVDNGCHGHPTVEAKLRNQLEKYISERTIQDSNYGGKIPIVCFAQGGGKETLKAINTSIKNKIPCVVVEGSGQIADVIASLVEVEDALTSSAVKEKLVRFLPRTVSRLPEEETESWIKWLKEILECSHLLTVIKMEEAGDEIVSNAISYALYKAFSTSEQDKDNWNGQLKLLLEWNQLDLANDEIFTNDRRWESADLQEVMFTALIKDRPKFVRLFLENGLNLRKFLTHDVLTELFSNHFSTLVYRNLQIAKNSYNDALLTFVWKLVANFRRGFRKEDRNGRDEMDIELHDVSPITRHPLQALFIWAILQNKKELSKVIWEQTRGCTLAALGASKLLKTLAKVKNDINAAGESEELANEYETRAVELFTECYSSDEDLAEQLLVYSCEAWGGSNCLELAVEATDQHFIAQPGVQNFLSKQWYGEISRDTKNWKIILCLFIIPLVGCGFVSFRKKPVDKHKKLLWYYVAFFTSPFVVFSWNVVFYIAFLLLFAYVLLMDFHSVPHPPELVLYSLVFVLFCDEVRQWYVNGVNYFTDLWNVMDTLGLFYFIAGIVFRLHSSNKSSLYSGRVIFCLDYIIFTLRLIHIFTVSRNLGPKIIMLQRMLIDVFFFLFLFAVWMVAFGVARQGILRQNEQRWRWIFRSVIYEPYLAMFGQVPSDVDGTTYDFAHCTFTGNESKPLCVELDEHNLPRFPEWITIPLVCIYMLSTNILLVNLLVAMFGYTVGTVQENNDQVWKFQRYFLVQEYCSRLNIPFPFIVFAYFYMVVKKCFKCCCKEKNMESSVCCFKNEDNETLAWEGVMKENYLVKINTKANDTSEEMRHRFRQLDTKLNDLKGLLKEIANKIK
How it was run: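 TRPM8-overexpressing Hek cells; calcium rise evoked by menthol (100 μM), test compounds at 10 μM; peak amplitude read out; mean ± SEM of 600 cells from 30 plates on four separate experimental days.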

Mus musculus [3] = assay: Acute toxicity in CD1 mouse assessed as histological alterations in heart at 40 mg/kg, ip administered as single dose for 14 days; assay type: organism-based; details: in vivo, 336 h
[4] = Cmax in ip dosed CD1 mouse after 1 hr by LC-ESI-MS analysis; assay type: ADME, organism-based; design: route intraperitoneal; details: in vivo
[5] = Clearance in ip dosed CD1 mouse by LC-ESI-MS analysis; assay type: ADME, organism-based; details: in vivo
Mus musculus [6] = assay: Acute toxicity in CD1 mouse assessed as histological alterations in brain at 40 mg/kg, ip administered as single dose for 14 days; assay type: organism-based; details: in vivo, 336 h
[7] = Drug metabolism in CD1 mouse liver microsomes assessed as 1-(4-(4-(3-Carboxyphenyl)-1H-1,2,3-triazol-1-yl)phenyl)-5-(trifluoromethyl)-1H-pyrazole-4-carboxylic Acid metabolite formation at 50 uM after 60 mins by mass spectroscopic analysis; assay type: ADME, microsome
Mus musculus [8] = assay: Acute toxicity in CD1 mouse assessed as signs of distress at 40 mg/kg, ip administered as single dose for 14 days; assay type: organism-based; details: in vivo, 336 h
Mus musculus [9] = assay: Protection against cerulein-induced pancreatitis in CD1 mouse assessed as reduction in pancreatic inflammation at 40 mg/kg, ip administered at 30 and 150 mins post first cerulein addition by hematoxylin and eosin staining based microscopy; assay type: functional, organism-based
[10] = Metabolic stability in CD1 mouse plasma assessed as residual compound level at 50 uM after 30 mins by LC-UV analysis; assay type: ADME, cell-free; details: read-out: Stability
How it was run: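 Compounds incubated in mouse plasma for 30 min; percentage of residual substrate determined.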

Mus musculus [11] = assay: Volume of distribution in ip dosed CD1 mouse by LC-ESI-MS analysis; assay type: ADME, organism-based; details: in vivo
[12] = Plasma concentration in ip dosed CD1 mouse by LC-ESI-MS analysis; assay type: ADME, organism-based; details: in vivo
Mus musculus [13] = assay: Protection against cerulein-induced pancreatitis in CD1 mouse assessed as reduction in pancreatic edema at 40 mg/kg, ip administered at 30 and 150 mins post first cerulein addition by hematoxylin and eosin staining based microscopy; assay type: functional, organism-based
[14] = Drug metabolism in CD1 mouse liver microsomes assessed as ester group hydrolysis at 50 uM after 60 mins in presence of NADPH/UDPGA; assay type: ADME, microsome; details: 1 h
Mus musculus [15] = assay: Acute toxicity in CD1 mouse assessed as histological alterations in ileum at 40 mg/kg, ip administered as single dose for 14 days; assay type: organism-based; details: in vivo, 336 h
[16] = Metabolic stability in CD1 mouse liver S9 fraction assessed as residual compound level at 50 uM after 1 hr; assay type: ADME, subcellular; details: read-out: Stability
How it was run: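 Hydrolytic stability measured in mouse liver S9 fraction; residual substrate quantified after 1 h incubation.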

[17] = target: Short transient receptor potential channel 1 & 3/Stromal interaction molecule 1/Calcium release-activated calcium channel protein 1 (Homo sapiens, UniProt P48995+Q13507+Q13586+Q96D31); assay: (§1) Modulation of TRPC1/TRPC3/STIM1/Orai1 in HEK cells assessed as induction of store-operated calcium entry by measuring residual activity preincubated for 30 mins followed by tBhQ-mediated Ca2+ depletion and Ca2+ re-addition to extracellular solution measured for 600 secs by Fluo-4 AM-based fluorometric assay relative to control; assay type: cell-based
Short transient receptor potential channel 1 & 3/Stromal interaction molecule 1/Calcium release-activated calcium channel protein 1, sequence (Q96D31 whole entry): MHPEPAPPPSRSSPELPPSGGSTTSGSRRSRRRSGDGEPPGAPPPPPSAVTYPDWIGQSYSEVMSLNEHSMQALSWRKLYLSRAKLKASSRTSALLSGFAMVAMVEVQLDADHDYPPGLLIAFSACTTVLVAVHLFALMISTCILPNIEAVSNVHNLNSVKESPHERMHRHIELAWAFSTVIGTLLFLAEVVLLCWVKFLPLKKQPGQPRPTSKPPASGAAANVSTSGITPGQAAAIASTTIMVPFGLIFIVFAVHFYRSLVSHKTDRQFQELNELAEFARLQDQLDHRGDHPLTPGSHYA
Short transient receptor potential channel 1 & 3/Stromal interaction molecule 1/Calcium release-activated calcium channel protein 1, sequence (Q13507 whole entry): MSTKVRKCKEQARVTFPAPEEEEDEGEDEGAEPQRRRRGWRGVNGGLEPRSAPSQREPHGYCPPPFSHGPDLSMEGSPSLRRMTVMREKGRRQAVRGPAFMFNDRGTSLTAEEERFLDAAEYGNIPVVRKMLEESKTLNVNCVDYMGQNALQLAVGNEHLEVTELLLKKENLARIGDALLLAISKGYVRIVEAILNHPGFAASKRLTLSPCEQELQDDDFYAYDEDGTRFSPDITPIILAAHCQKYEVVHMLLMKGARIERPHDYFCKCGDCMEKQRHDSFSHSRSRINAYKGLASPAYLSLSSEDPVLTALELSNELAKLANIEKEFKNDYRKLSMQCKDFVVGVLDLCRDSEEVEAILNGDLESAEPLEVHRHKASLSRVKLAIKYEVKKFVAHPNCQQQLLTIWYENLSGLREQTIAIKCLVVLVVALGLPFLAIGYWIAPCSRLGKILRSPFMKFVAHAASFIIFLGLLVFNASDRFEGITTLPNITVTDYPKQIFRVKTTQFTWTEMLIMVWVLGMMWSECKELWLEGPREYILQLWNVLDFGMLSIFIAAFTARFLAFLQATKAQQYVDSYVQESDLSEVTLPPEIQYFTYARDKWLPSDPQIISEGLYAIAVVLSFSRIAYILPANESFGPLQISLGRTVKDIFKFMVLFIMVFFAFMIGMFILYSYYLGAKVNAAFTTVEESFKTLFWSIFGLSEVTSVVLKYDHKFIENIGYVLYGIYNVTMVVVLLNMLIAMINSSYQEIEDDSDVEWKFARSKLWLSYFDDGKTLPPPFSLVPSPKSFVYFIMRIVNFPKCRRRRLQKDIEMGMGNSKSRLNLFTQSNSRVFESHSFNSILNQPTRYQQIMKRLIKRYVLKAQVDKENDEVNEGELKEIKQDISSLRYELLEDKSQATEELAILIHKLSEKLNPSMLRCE
Short transient receptor potential channel 1 & 3/Stromal interaction molecule 1/Calcium release-activated calcium channel protein 1, sequence (Q13586 whole entry): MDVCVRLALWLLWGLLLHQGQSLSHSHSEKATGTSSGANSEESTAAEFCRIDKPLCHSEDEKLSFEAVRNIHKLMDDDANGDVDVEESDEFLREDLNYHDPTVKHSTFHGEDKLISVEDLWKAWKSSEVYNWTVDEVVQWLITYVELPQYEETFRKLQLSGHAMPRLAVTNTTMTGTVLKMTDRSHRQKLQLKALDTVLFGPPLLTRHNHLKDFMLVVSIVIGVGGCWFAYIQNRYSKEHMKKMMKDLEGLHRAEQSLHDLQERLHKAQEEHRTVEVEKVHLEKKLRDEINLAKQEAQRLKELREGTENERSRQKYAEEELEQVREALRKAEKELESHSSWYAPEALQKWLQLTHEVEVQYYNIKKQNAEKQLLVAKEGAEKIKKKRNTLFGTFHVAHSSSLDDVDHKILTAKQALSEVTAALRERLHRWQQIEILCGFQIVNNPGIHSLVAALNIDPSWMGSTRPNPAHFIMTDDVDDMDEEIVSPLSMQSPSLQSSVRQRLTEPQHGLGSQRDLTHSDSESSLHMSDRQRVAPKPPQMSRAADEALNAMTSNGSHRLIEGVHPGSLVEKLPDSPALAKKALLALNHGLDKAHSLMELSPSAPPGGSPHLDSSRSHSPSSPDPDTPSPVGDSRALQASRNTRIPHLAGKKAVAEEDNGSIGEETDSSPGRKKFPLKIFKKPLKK
Short transient receptor potential channel 1 & 3/Stromal interaction molecule 1/Calcium release-activated calcium channel protein 1, sequence (P48995 whole entry): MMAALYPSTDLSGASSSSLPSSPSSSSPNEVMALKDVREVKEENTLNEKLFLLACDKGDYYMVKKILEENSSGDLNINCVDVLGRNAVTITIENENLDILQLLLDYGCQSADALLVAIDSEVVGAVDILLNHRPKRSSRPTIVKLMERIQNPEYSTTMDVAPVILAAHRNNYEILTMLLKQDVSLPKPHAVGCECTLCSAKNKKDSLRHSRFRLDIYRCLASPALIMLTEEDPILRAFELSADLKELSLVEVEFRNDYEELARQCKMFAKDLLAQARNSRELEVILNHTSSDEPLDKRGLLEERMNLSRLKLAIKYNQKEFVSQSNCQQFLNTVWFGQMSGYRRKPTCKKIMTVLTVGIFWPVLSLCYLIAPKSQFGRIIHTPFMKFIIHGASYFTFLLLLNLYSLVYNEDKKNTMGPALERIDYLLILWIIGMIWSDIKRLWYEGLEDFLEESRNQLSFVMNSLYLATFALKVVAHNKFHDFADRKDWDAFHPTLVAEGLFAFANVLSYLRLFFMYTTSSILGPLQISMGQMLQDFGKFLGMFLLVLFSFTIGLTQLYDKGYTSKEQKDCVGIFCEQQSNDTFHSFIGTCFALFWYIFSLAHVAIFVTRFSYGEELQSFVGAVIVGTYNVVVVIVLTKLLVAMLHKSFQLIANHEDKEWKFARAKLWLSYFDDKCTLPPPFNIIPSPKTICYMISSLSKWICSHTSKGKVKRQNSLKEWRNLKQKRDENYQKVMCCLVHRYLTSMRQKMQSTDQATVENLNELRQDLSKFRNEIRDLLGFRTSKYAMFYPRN

Mus musculus [18] = assay: Acute toxicity in CD1 mouse assessed as histological alterations in lung at 40 mg/kg, ip administered as single dose for 14 days; assay type: organism-based; details: in vivo, 336 h
[19] = target: Short transient receptor potential channel 1 & 3/Stromal interaction molecule 1/Calcium release-activated calcium channel protein 1 (Homo sapiens) (UniProt Q96D31+Q13507+Q13586+P48995); assay: as §1, with “activity at 10 uM” for “activity”; assay type: cell-based
Mus musculus [20] = assay: Acute toxicity in CD1 mouse assessed as effect on body weight at 40 mg/kg, ip administered as single dose for 14 days; assay type: organism-based; details: in vivo, 336 h
[21] = tested on: voltage-gated calcium channel (Mus musculus); assay: Antagonist activity at voltage-gated calcium channels in C57/BL6 mouse cerebellar granule cells assessed as inhibition of KCl-induced voltage dependent calcium entry at 10 uM by fura-2-based assay
[22] = Drug metabolism in CD1 mouse liver microsomes assessed as ester group hydrolysis at 50 uM after 60 mins in absence of NADPH/UDPGA; assay type: ADME, microsome; details: 1 h
Mus musculus [23] = assay: Acute toxicity in CD1 mouse assessed as mortality at 40 mg/kg, ip administered as single dose for 14 days; assay type: organism-based; details: in vivo, 336 h
[24] = target: Transient receptor potential cation channel subfamily V member 1 (Homo sapiens) (UniProt Q8NER1); assay: Antagonist activity at TRPV1 (unknown origin) expressed in HEK cells assessed as inhibition of capsaicin-induced calcium increase at 10 uM by fura-2-based assay; assay type: cell-based
Transient receptor potential cation channel subfamily V member 1 (Homo sapiens), sequence (Q8NER1 whole entry): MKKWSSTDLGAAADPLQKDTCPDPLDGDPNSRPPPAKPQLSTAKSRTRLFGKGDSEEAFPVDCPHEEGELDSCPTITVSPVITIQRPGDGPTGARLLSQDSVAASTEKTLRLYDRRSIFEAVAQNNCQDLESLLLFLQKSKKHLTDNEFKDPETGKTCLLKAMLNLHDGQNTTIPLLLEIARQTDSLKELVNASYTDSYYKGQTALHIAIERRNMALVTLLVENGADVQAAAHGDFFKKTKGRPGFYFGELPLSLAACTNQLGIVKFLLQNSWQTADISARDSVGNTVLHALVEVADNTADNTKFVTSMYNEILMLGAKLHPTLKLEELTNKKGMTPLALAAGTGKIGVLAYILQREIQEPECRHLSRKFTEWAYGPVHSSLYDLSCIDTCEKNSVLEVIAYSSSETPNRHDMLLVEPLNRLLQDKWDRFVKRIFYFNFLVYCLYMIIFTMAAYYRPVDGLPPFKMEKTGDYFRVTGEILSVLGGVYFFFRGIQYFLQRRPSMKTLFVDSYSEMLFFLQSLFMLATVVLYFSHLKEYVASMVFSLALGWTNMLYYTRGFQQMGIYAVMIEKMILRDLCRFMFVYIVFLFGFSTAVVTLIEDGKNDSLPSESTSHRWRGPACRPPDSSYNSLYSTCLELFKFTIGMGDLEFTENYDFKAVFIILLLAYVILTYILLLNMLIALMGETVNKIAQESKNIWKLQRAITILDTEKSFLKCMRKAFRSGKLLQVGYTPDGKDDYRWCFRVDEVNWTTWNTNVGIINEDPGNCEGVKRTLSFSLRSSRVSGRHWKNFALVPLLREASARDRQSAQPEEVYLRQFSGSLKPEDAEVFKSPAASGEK
How it was run: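 TRPV1-overexpressing Hek cells; calcium rise evoked by capsaicin (100 nM), test compounds at 10 μM; peak amplitude read out; mean ± SEM of 600 cells from 30 plates on four separate experimental days.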

Mus musculus [25] = assay: Acute toxicity in CD1 mouse assessed as histological alterations in stomach at 40 mg/kg, ip administered as single dose for 14 days; assay type: organism-based; details: in vivo, 336 h
[26] = Half life in ip dosed CD1 mouse by LC-ESI-MS analysis; assay type: ADME, organism-based; details: in vivo
Mus musculus [27] = assay: Acute toxicity in CD1 mouse assessed as histological alterations in liver at 40 mg/kg, ip administered as single dose for 14 days; assay type: organism-based; details: in vivo, 336 h
[28] = Drug metabolism in CD1 mouse liver microsomes assessed as 3-(1-(4-(4-((Pentan-2-yloxy)carbonyl)-5-(trifluoromethyl)-1H-pyrazol-1-yl)-phenyl)-1H-1,2,3-triazol-4-yl)benzoic Acid metabolite formation at 50 uM after 60 mins by mass spectroscopic analysis; assay type: ADME, microsome
[29] = tested on: voltage-gated calcium channel (Mus musculus); assay: Antagonist activity at voltage-gated calcium channels in C57/BL6 mouse cerebellar granule cells assessed as inhibition of KCl-induced voltage dependent calcium entry at 10 uM by fura-2-based assay; remark: listed apart in the source
Mus musculus [30] = assay: Acute toxicity in CD1 mouse assessed as histological alterations in kidney at 40 mg/kg, ip administered as single dose for 14 days; assay type: organism-based; details: in vivo, 336 h
[31] = Cytotoxicity against HEK cells assessed as cell viability at 10 uM by MTT assay relative to control; assay type: cell-based; details: human, read-out: Activity
How it was run: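 Hek cells treated 24 h with compound at 10 μM; viability determined by MTT assay.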

CCCC(C)OC(=O)c1cnn(-c2ccc(-n3cc(-c4cccc(C(=O)O)c4)nn3)cc2)c1C(F)(F)F (stereo unspecified)
Activity (Mus musculus [1]): Active
inhibition [2]: inactive
Activity (Mus musculus [3]): Non-Toxic
Cmax [4]: 640 ng/mL
CL/F [5]: 283 mL/min/kg
Activity (Mus musculus [6]): Non-Toxic
Drug metabolism [7]: Metabolite_Notdetected
Activity (Mus musculus [8]): Non-Toxic
Activity (Mus musculus [9]): Active
remaining at 0.5 h, 50 µM [10]: 97.8%
Vd (Mus musculus [11]): 32 L/kg
concentration [12]: 1200 nM
Activity (Mus musculus [13]): Active
Drug metabolism [14]: Metabolite_Detected
Activity (Mus musculus [15]): Non-Toxic
remaining at 1 h, 50 µM [16]: 73.7%
IC50 [17]: 4.4 µM
Activity (Mus musculus [18]): Non-Toxic
Activity [19]: 17.5%
Activity (Mus musculus [20]): Non-Toxic
inhibition [21]: inactive
Drug metabolism [22]: Metabolite_Detected
Activity (Mus musculus [23]): Non-Toxic
inhibition [24]: inactive
Activity (Mus musculus [25]): Non-Toxic
half-life [26]: 1.3 h
Activity (Mus musculus [27]): Non-Toxic
Drug metabolism [28]: Metabolite_Detected
inhibition [29]: inactive
Activity (Mus musculus [30]): Non-Toxic
viability at 10 µM [31]: 93.6%
